# High-throughput results as filed in PubChem.
# ATG4B inhibitor: inhibitors of human ATG4B cysteine protease; inhibition, % at 8.33 µM; actives 0.51% (n = 340,000); ATG4B cleavage of LC3-PLA2, NBD-HPC fluorescence, 1 h; in the data active means inhibition above about 40%
# Target sequence (Q9Y4P1 whole entry, looked up): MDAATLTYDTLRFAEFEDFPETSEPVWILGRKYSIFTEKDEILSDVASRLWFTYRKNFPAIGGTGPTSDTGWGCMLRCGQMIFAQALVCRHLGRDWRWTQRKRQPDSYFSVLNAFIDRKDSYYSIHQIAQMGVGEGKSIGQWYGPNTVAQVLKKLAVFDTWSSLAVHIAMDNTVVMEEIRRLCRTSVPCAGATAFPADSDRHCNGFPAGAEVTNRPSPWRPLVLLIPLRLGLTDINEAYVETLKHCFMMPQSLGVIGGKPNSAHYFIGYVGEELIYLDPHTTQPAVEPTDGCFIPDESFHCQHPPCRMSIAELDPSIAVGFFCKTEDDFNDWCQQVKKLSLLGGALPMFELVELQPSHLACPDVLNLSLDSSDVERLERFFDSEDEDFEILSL
# UCH37 inh: inhibitors of human deubiquitinating enzyme UCH37. Q9Y5K5. purified proteasome/UCH37, Ub-AMC cleavage fluorescence. inhibition, % (test concentration not listed). actives 0.33% (n = 330,000);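 active means mean inhibition over replicate wells above about 20%, limit read from the data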;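 further: 0% = compound-free wells with enzyme and 100% = wells lacking proteasome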
#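 Material: Human UCH37 enzyme supplied as purified proteasome complex | Schedule: 30 min preincubation with enzyme, 25 min cleavage at room temperature | Detection: AMC fluorescence 355/460 nm | Measure: % inhibition of Ub-AMC cleavage fluorescence | Controls: Wells without proteasome as full block, compound-free enzyme plus substrate as uninhibited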
# Rin1 Abl inh: inhibitors of human Rin1-Abl protein interaction; inhibition, % at 7.35 µM; TR-FRET Rin1/Abl binding, biochemical; actives 0.4% (n = 360,000); AID 588664; P00519+Q13671; in the data active means inhibition above about 5%, passing the limit was not always enough
# Tb MetRS inh: Trypanosoma brucei MetRS inhibition. actives 0.4% (n = 360,000). purified T. brucei MetRS, ATP depletion, Kinase-Glo luminescence. inhibition, % at 11.9 µM;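 active means inhibition above a per-plate cutoff of the control wells' mean inhibition plus 3 SD, cut at about 5.5% in these data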;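 further: 0% = DMSO wells median and 100% = median of wells with control inhibitor compound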
#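 Measured by: Kinase-Glo luciferase luminescence reporting remaining unconsumed ATP. Material: purified T. brucei MetRS enzyme. Doses: 11.9 µM compound single dose, 0.9% DMSO. Medium: HEPES buffer containing pyrophosphatase, BSA, spermine, DTT. Times: 15 min preincubation, 2 h reaction, all 25 °C. Reagent: methionine, ATP and bulk E. coli tRNA.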
# Tb MetRS conf: Trypanosoma brucei MetRS inhibition confirmed. actives 93% (n = 1,400). inhibition, % at 11.9 µM. shares compounds with Tb MetRS inh. T. brucei MetRS enzyme, luminescence (ATP depletion); in the data active means inhibition above about 7%
# Jurkat tox: kills Jurkat cells in T. brucei MetRS counterscreen | shares compounds with Tb MetRS inh | Jurkat cells viability, ATP luminescence | inhibition, % at 8.3 µM | actives 12% (n = 1,400) | AID 624413; in the data active means inhibition above about 15%;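 further: 0% = vehicle and 100% = reference inhibitor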
# Tb MetRS inh FP: inhibits T. brucei methionyl tRNA synthetase in orthogonal FP test; AID 651607; shares compounds with Tb MetRS inh; inhibition, % at 11.9 µM; actives 44% (n = 1,400); purified T. brucei MetRS, fluorescence polarization; in the data active means inhibition above about 17%;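 further: 0% = vehicle wells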
# * hit, by the source's call; i = inactive; · = not tested or not shown. This is a sample that favours compounds with a hit; in the whole collection about 1.4% have one here.
SMILES,ATG4B inhibitor,UCH37 inh,Rin1 Abl inh,Tb MetRS inh,Tb MetRS conf,Jurkat tox,Tb MetRS inh FP
COC(=O)c1ccc(Cl)c(NC(=O)CSc2nnc(-c3ccncc3)o2)c1,3,0,0,0,·,·,·
CN(CCc1ccccc1)C(=O)c1ccc(NC(=O)Cc2cccc(NC(=O)C3CCN(C(=O)C4CC4)CC3)c2)cc1,-6,0,0,-2,·,·,·
Brc1ccc(-c2nnc3sc(CNC4CCCC4)cn23)cc1,-10,2,-69,0,·,·,·
Clc1ccc(/C(Cc2nc3ccccc3[nH]2)=N\Nc2ccccc2)cc1,6,·,-2,8.6*,32*,4,17*
COc1ccccc1CCC(=O)Nc1cccc(S(=O)(=O)N2CCCCCC2)c1,19,1,-2,5.7*,28*,-4,14
Cc1csc(NC(=O)c2cccc([N+](=O)[O-])c2C(=O)O)n1,-5,2,-1,0,·,·,·
Cc1ccc(C)c(-n2nnnc2Sc2nc([N+](=O)[O-])nn2C)c1,1,2,0,1,·,·,·
O=C(NCc1nc2ccccc2[nH]1)C1=C[C@@H](C2CC2)C[C@@H](OCc2ccc(CO)cc2)O1,-6,2,3,81*,99*,-4,87*
COc1ccc(NC(=O)CC2C(=O)N(c3ccc(OC)cc3)C(=O)N2CCc2cccs2)cc1 (stereo not given),-2,0,1,11*,20*,0,15
CN(CC(=O)Nc1cccc(F)c1)C(=O)c1ccc(-n2cncn2)c([N+](=O)[O-])c1,1,2,-3,51*,84*,0,51*
Cc1ccc(NC(=O)C2C(=O)N(CCO)C3(C)CC2c2ccccc2O3)cc1 (stereo not given),4,-1,-1,-1,·,·,·
Cc1cccc(CC(=O)c2c[nH]c3ccccc23)c1,1,1,1,11*,22*,10,13
CCOc1ccc(-n2c(SCC(=O)NCc3ccco3)nnc2-c2c[nH]c3ccccc23)cc1,4,2,-3,12*,11*,2,7
CC(O)CN1C(=O)C(CC(=O)Nc2ccc(Cl)cc2)SC1=Nc1ccccc1 (stereo not given),-14,3,-4,27*,53*,2,22*
N#Cc1nc(COc2ccc(Cl)cc2Cl)oc1N1CCOCC1,3,4,-3,11*,22*,8,7
Clc1ccc(OCCSCc2nc3ccccc3[nH]2)cc1,-4,1,-3,58*,73*,5,48*
O=C1CC(SCc2nc3ccccc3[nH]2)C(=O)N1c1ccc(F)cc1 (stereo not given),-7,-4,-1,2,·,·,·
COc1ccc(C2C(C(=O)NCc3cccnc3)c3cc(OC)c(OC)cc3C(=O)N2C)cc1 (stereo not given),-3,4,3,-1,·,·,·
O=C(CN(Cc1ccccc1)C1=NCCS1)c1ccc(Cl)cc1,1,8,0,25*,42*,13,23*
CC(C)(C)c1csc(NC(=O)CSC2=NCCS2)n1,-2,1,-3,6.0*,2,4,8
COc1ccccc1NC(=O)CSc1ncnc2c1oc1ccccc12,6,2,-76,0,·,·,·
CCOc1ccc(-n2c(SCC(=O)Nc3cc(C)on3)nnc2-c2c[nH]c3ccccc23)cc1,29,0,-1,1,·,·,·
Cc1ccc(NC(=O)CN(C)C(=O)CCSc2ccc(F)cc2)cc1,-16,0,2,43*,80*,3,60*
Cc1ccc(CNc2ncnc3cc(Cl)ccc23)cc1,12,4,-3,2,·,·,·
COc1ccc(/C=C(/C#N)c2cccnc2)cc1OC,2,0,-4,16*,21*,-5,15
SMILES,ATG4B inhibitor,UCH37 inh,Rin1 Abl inh,Tb MetRS inh,Tb MetRS conf,Jurkat tox,Tb MetRS inh FP
CC(/C=C1\SC(=O)N(CCCC(=O)O)C1=O)=C\c1ccccc1,11,18,2,0,·,·,·
Cc1cc(NS(=O)(=O)c2ccc(NC(=O)Nc3ccccc3)cc2)no1,9,0,2,8.4*,16*,5,-4
COC(=O)C(C)N(C(=O)c1ccc(Cl)cc1)c1c(C)cccc1C (stereo not given),1,0,-1,0,·,·,·
O=C(NCCc1nc2ccccc2[nH]1)c1ccc(F)cc1,-5,0,0,6.4*,10*,-1,1
CCc1c(C)[nH]c2nc3ccccc3n2c1=O,3,-31,4,0,·,·,·
CCn1c(SCC(=O)c2ccc(CNC(C)=O)o2)nnc1-c1cccs1,-4,6,-1,-1,·,·,·
O=C(CSc1nnnn1C1CCCCC1)NCc1cccs1,-2,3,3,-1,·,·,·
COC(=O)c1cccc(NC(=O)Cn2nnc3ccccc32)c1,-12,3,2,14*,27*,-1,15
OC(CN1CCN(Cc2ccc3c(c2)OCO3)CC1)c1c[nH]c2ccccc12 (stereo not given),0,·,1,0,·,·,·
CCN1C(=O)C(CC(=O)Nc2ccc(OC)cc2)N(Cc2ccc(OC)c(OC)c2)C1=S (stereo not given),-5,6,-4,0,·,·,·
CCOC(=O)c1c(-n2cnnn2)sc2c1CCCC2,0,-10,-2,1,·,·,·
O=C(c1cc(COc2c(F)cccc2F)on1)N1CCN(C2CCCCC2)CC1,-5,1,5,-1,·,·,·
C[C@H](CO)N1C[C@H](C)[C@@H](CN(C)S(=O)(=O)c2cccs2)Oc2c(NC(=O)Nc3ccccc3)cccc2C1=O,4,5,2,20*,53*,-4,25*
c1ccc(CCNc2ccnc3cc4ccccc4cc23)cc1,1,i,-7,84*,92*,81*,83*
COc1ccccc1C(=O)NC(=O)COC(=O)c1nccnc1N,-4,i,1,0,·,·,·
CCn1c(/C=C/c2c[nH]c3ccccc23)nc2ccccc2c1=O,23,-10,0,0,·,·,·
COc1ccc(-n2cc(CNCCCn3ccnc3)c(-c3cccc(F)c3)n2)cc1,-16,4,-2,16*,5,4,4
CCOC(=O)/C(=C/c1c[nH]c2ccccc12)NC(C)=O,-7,13,-1,0,·,·,·
Cn1cccc1CC(=O)N/N=C/c1cccc([N+](=O)[O-])c1,-4,·,3,0,·,·,·
O=C(Cn1cc([N+](=O)[O-])ccc1=O)NCc1ccc(Cl)cc1Cl,4,0,-3,9.1*,26*,6,14
